Test results published in ChEMBL document CHEMBL1156035, “(3R,5S,7as)-(3,5-Bis(4-fluorophenyl)tetrahydro-1H-oxazolo[3,4-c]oxazol-7a-yl)methanol, a novel neuroprotective agent” (J Med Chem, 2009).
One block for each compound: values may come before it. The source made the active and inactive calls. The rule behind the calls is not given here.

Columns and labels:
[1] = Neuroprotective effect against beta-amyloid (25-35)-induced cell death in Sprague-Dawley rat cortical neuron treated 2 hrs before beta-amyloid (25-35) challenge measured after 48 hrs by propidium iodide staining-based fluorescence microscopy; format: functional; details: Cortical neurone
Summary of the method: (§1)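 Rat cortical neurons from embryonic day 18 Sprague–Dawley fetuses, plated on poly-D-lysine and kept serum-free in DMEM/F12 with N2, were used after 5 days. Compound (0.5–60 nM) was added about 2 h before 10 μM Aβ25–35 or Aβ1–42, preaggregated 24 h at 37 °C in Tris pH 7.4. Vehicle DMSO was ≤0.04%. After 48 h, cells were stained 30 min with 20 μM propidium iodide and 150 nM calcein-AM. Live and dead cells were counted in 6–12 fields from duplicate dishes across at least two preparations (about 1500 cells). Student's t test was used.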

[2] = Apparent passive permeability from abluminal to luminal side of BBMEC at 10 uM up to 1.5 hrs; format: ADME, Bos taurus; details: cattle
Summary of the method: (§2)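 Bovine brain microvessel endothelial cell monolayers, confluent on 0.4 μm polycarbonate membranes coated with collagen and fibronectin, mounted in side-by-side diffusion chambers with PBSA. The donor side (luminal or abluminal) received 10 μM unlabeled compound plus trace tritiated compound. Receiver samples were taken at time points up to 90 min and counted by liquid scintillation.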

Cortical neurone [3] = experiment: Neuroprotective effect against H2O2-induced cell death in Sprague-Dawley rat cortical neuron at 100 nM treated 2 hrs before H2O2 challenge measured after 48 hrs by propidium iodide staining-based fluorescence microscopy; format: functional
Bos taurus [4] = organism: Bos taurus; experiment: Displacement of [3H]paclitaxel from bovine microtubule at 400 uM
Summary of the method: (§3)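 Competitive binding: microtubules were formed from bovine brain microtubule protein (2 mg/mL) in PEM buffer with 0.5 mM GTP. Conditions were 100 μM tritiated compound with 0–40 μM paclitaxel, or 20 μM [3H]paclitaxel with 0–400 μM competitor, at 37 °C for 10 min. Pellets were spun at 100000g for 4 min, dissolved in 0.1 M NaOH, and radioactivity and protein were measured.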

Cortical neurone [5] = experiment: Neuroprotective effect against staurosporine-induced cell death in Sprague-Dawley rat cortical neuron at 100 nM treated 2 hrs before staurosporine challenge measured after 48 hrs by propidium iodide staining-based fluorescence microscopy; format: functional
[6] = Apparent passive permeability from luminal to abluminal side of BBMEC at 10 uM up to 1.5 hrs; format: ADME, Bos taurus; details: cattle; summary of the method: as §2
Bos taurus [7] = organism: Bos taurus; experiment: Induction of bovine tubulin aggregation at 100 to 400 uM after 30 mins by electron microscopy
Cortical neurone [8] = experiment: Neuroprotective effect against beta-amyloid (1-42)-induced cell death in Sprague-Dawley rat cortical neuron at 0.5 to 60 nM treated 2 hrs before beta-amyloid (1-42) challenge measured after 48 hrs by propidium iodide staining-based fluorescence microscopy; format: functional; summary of the method: as §1
Bos taurus [9] = organism: Bos taurus; experiment: Induction of bovine tubulin assembly assessed as microtubule formation at 100 to 400 uM after 30 mins by electron microscopy
Cortical neurone [10] = experiment: Neuroprotective effect against thapsigargin-induced cell death in Sprague-Dawley rat cortical neuron at 100 nM treated 2 hrs before thapsigargin challenge measured after 48 hrs by propidium iodide staining-based fluorescence microscopy; format: functional
Bos taurus [11] = organism: Bos taurus; experiment: Induction of P-gp-mediated rhodamine 123 uptake in BBMEC at 1 to 50 uM
Summary of the method: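 Primary bovine brain microvessel endothelial cells in 24-well plates were rinsed and equilibrated 10 min in warm PBSA. They were preincubated 30 min at 37 °C with compound at 1–50 μM, then given 5 μM rhodamine 123 for 2 h. Cells were rinsed with ice-cold PBS and lysed in 0.5% Triton X-100/0.2 M NaOH. Rhodamine 123 fluorescence was normalized to BCA protein. Cyclosporine A served as positive control.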

Bos taurus [12] = organism: Bos taurus; experiment: Induction of bovine tubulin assembly assessed as microtubule formation at 100 uM after 30 mins by DAPI staining-based fluorescence assay in absence of GTP
Summary of the method: (§4)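 DAPI fluorescence assembly assay: bovine brain microtubule protein (containing MAPs) at 2 mg/mL in PEM buffer (0.1 M PIPES, 1 mM MgSO4, 1 mM EGTA, pH 6.9), 4% DMSO and 10 μM DAPI, without GTP, with varying compound concentrations. Plates were incubated 30 min at 37 °C and fluorescence was read. Values were corrected for a no-compound control and expressed relative to the maximum given by 25 μM paclitaxel.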

Bos taurus [13] = organism: Bos taurus; experiment: Induction of bovine tubulin assembly assessed as microtubule formation at 200 to 400 uM after 30 mins by DAPI staining-based fluorescence assay in absence of GTP; summary of the method: as §4
Cortical neurone [14] = experiment: Neuroprotective effect against paraquat-induced cell death in Sprague-Dawley rat cortical neuron at 100 nM treated 2 hrs before paraquat challenge measured after 48 hrs by propidium iodide staining-based fluorescence microscopy; format: functional
Bos taurus [15] = organism: Bos taurus; experiment: Stabilization of bovine microtubule against cold-induced […] assessed as pelleted protein level at 400 uM by centrifugation assay
Bos taurus [16] = organism: Bos taurus; experiment: Induction of bovine tubulin assembly assessed as formation of pelleted protein at 100 to 400 uM after 30 mins by centrifugation assay relative to paclitaxel in presence of GTP
Bos taurus [17] = organism: Bos taurus; experiment: Displacement of [3H](3R,5S,7as)-(3,5-bis(4-fluorophenyl)tetrahydro-1H-oxazolo[3,4-c]oxazol-7a-yl)methanol from bovine microtubule at 40 uM; summary of the method: as §3
Bos taurus [18] = organism: Bos taurus; experiment: Induction of bovine tubulin assembly assessed as microtubule formation at 25 uM after 30 mins by DAPI staining-based fluorescence assay in absence of GTP; summary of the method: as §4
Bos taurus [19] = organism: Bos taurus; experiment: Stabilization of bovine microtubule against cold-induced […] assessed as pelleted protein level at 20 uM by centrifugation assay

Papp at 1.5 h, 10 µM [2]: 244 ×10⁻⁶ cm/s | Activity (Bos taurus [4]): 40% | Papp at 1.5 h, 10 µM [6]: 286 ×10⁻⁶ cm/s | Activity (Bos taurus [7]): Active | Activity (Bos taurus [9]): inactive | Activity (Bos taurus [11]): inactive | Activity (Bos taurus [12]): Active | Activity (Bos taurus [13]): inactive | Activity (Bos taurus [15]): 9% | Activity (Bos taurus [16]): 10%
SMILES: OC[C@]12CO[C@H](c3ccc(F)cc3)N1[C@H](c1ccc(F)cc1)OC2
EC50 [1]: 5 nM | Activity (Cortical neurone [3]): Active | Activity (Cortical neurone [5]): Active | Activity (Cortical neurone [8]): Active | Activity (Cortical neurone [10]): Active | Activity (Cortical neurone [14]): Active

Activity (Bos taurus [7]): Active | Activity (Bos taurus [9]): inactive
SMILES: OCC12CO[C@H](c3ccc(F)cc3)N1[C@@H](c1ccc(F)cc1)OC2 (relative stereo)
EC50 [1]: 50 nM

Activity (Bos taurus [7]): Active | Activity (Bos taurus [9]): inactive
SMILES: OCC1(CO)COC(c2ccc(F)cc2)N1 (stereo not given)
EC50 [1]: 40 nM

Activity (Bos taurus [17]): 42% | Activity (Bos taurus [18]): 20% | Activity (Bos taurus [19]): 79%
SMILES: CC(=O)O[C@H]1C(=O)[C@@]2(C)[C@H]([C@H](OC(=O)c3ccccc3)[C@]3(O)C[C@H](OC(=O)[C@H](O)[C@@H](NC(=O)c4ccccc4)c4ccccc4)C(C)=C1C3(C)C)[C@]1(OC(C)=O)CO[C@@H]1C[C@@H]2O
